The list is not random: actives were taken first. Their share in the collection is about 1.9%.
Runt-CBFb FRET – Runt domain-CBFb interaction inhibition. inhibition, % at 20 µM. Cerulean-Runt/Venus-CBFb FRET ratio 530/480, 1 h. Q01196+Q13951. 220,000 compounds, 0.46% hits;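 active = inhibition over about 50% at 20 µM in the single-dose screen, limit read from the data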;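 note: 0% = DMSO wells and 100% = excess unlabeled CBFb competitor control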
Target sequence (Q01196 whole entry, looked up, the tested form may be a part): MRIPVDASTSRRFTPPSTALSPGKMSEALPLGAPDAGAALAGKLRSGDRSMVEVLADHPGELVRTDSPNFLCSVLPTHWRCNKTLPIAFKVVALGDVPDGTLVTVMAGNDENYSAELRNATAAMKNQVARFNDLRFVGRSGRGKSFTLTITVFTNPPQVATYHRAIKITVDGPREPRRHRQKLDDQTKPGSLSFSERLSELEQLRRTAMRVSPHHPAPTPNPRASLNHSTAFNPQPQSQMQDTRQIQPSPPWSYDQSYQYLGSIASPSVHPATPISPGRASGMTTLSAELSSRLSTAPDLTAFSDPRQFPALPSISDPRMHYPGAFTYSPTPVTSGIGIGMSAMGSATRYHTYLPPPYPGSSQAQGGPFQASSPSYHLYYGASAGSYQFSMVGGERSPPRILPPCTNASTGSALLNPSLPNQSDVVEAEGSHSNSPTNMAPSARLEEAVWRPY
Target sequence (Q13951 whole entry, looked up, the tested form may be a part): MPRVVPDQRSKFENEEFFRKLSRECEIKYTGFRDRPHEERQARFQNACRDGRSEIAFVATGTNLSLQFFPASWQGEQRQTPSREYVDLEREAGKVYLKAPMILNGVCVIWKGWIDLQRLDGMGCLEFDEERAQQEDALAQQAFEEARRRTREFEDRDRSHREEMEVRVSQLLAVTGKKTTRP
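Assay system: Cerulean-Runt domain / Medium: Tris 50 mM pH 7.5, KCl, K2SO4, 0.01% BSA / Timing: protein complex preformed 1 h, compound exposure 1 h, room temperature, dark / Measured by: FRET, excitation 422 nm, emission at 530 and 480 nm / Evaluation: loss of energy transfer signal / Control set: 5 µM unlabeled CBFb as full-inhibition high control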
RanGTP-Imp inh – inhibitors of RanGTP-importin-beta interaction, primary screen, biochemical, FRET, CFP-Ran, YFP-importin-beta, homogeneous. cell-free CFP-Ran/YFP-importin-beta FRET ratio. inhibition, % (concentration not given with the values). 300,000 compounds, 1.1% hits;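 active = more than half of the replicate wells show a fall in the fluorescence ratio signal beyond about 16%, limit read from the data, passing the limit was not always enough; inconclusive = exactly half of the replicate wells pass the set limit; inactive = fewer than half of replicates pass the limit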;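 note: 0% = DMSO wells and 100% = Ran loaded with GDP instead of GTP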
Runt-SMMHC FRET – inhibitors of human RUNX1 Runt domain binding to CBFb-SMMHC | Q01196+Q13951 | Cerulean-Runt/Venus-CBFb-SMMHC FRET ratio 530/480, 1 h | inhibition, % at 20 µM | 220,000 compounds, 0.74% hits | AID 1434;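 active = mean inhibition across duplicate retests at 20 µM reaching about 50%, limit read from the data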;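 note: 0% = DMSO wells and 100% = wells with excess untagged CBFb-SMMHC; inhibitors lower the FRET ratio by blocking Runt binding to CBFb-SMMHC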
TbHK1 inh – T. brucei hexokinase 1 inhibition. recombinant TbHK1, G6PDH-coupled NADH A340. inhibition, % at 10 µM. 220,000 compounds, 0.11% hits. AID 1430;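 active = inhibition of 50% or more in the single-dose primary screen; inactive = inhibition below 50%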
Hck Nef HTS – human Hck-Nef kinase inhibition | AID 463187 | 220,000 compounds, 0.68% hits | inhibition, % at 20 µM | Recombinant Hck-YEEI plus Nef, Z-Lyte FRET kinase assay;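 active = Hck-Nef kinase inhibition above about 50%, limit read from the data; inactive = inhibition below that limit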;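 note: 0% = DMSO with Hck plus Nef and 100% = Hck alone without Nef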
* marks the source's active call; other numbers are inactive results; ? = inconclusive; . = no result given; + = active, no number.

SMILES | Runt-CBFb FRET | RanGTP-Imp inh | Runt-SMMHC FRET | TbHK1 inh | Hck Nef HTS
Cn1c(=O)c2nc(NCc3ccccc3)cnc2n(C)c1=O | 12 | 75* | 38 | 5 | 3
O=C(N/C(=C\c1ccco1)C(=O)N1CCCC1CO)c1ccccc1 (centres undefined) | . | 1 | . | . | .
N#Cc1ccccc1Sc1ccccc1C(=O)OCc1nnc(-c2ccccc2)o1 | -1 | -3 | -2 | 58* | 5
COc1ccc(C2C3=C(CC(C)(C)CC3=O)Nc3c2c(=O)[nH]c2nc(C)nn32)cc1 (centres undefined) | 87* | 46* | 135* | -10 | 4
CN1CCN(Cn2cc(/C=C/C(=O)c3ccccc3)c3ccccc32)CC1 | 6 | 67* | -3 | -6 | 8
CCS(=O)(=O)Nc1ccc(-c2nc3cccnc3s2)cc1 | 32 | 2 | 74* | -59 | +
CS(=O)(=O)N1CCN(c2ccc([N+](=O)[O-])c(NCc3ccc(Cl)cc3)c2)CC1 | -17 | -4 | -60 | -4 | 98*
COc1ccc(C2N(c3ccccc3)CCN2c2ccccc2)cc1O | -1 | 25* | -2 | 3 | 13
Cc1ccc(NC(=O)c2ccc(-n3cncn3)c([N+](=O)[O-])c2)cc1 | -1 | 26* | -2 | -3 | 3
CN(Cc1ccccc1)S(=O)(=O)c1ccc2c(c1)CCC(=O)N2 | . | -3 | . | . | .
NC(=O)Cc1nc(-c2ccc(F)cc2)cs1 | 0 | -2 | -2 | -11 | 19
COC(=O)c1ccc(CNC(=O)Cn2nnnc2CN(C)C(C)C)cc1 | . | 4 | . | . | .
COc1cc(/C=C2\SC(=O)N(CC(=O)Nc3ccc(C)cc3)C2=O)cc(Cl)c1OCC(=O)O | . | 0 | . | . | .
CCN(CC(=O)Nc1c(F)cccc1F)C(=O)C1CCN(c2ncnc3sc(C)c(C)c23)CC1 | . | 1 | . | . | .
CN(C(=O)CCS(=O)(=O)c1ccc2c(c1)oc(=O)n2C)C1CCCCC1 | . | 6 | . | . | .
Cc1c(Cl)c(=O)n2c(=O)c(Cl)c(C)n12 | 21 | 128* | 86* | -4 | -68
CC(=O)N(C)c1ccc(NCc2cc(=O)oc3cc(C)c(O)cc23)cc1 | . | 0 | . | . | .
CC1C(=O)Nc2ccc(S(=O)(=O)N3CCN(c4cccc(C(F)(F)F)c4)CC3)cc2NC1=O (centres undefined) | . | -1 | . | . | .
N#C/C(=C\c1ccc(-c2ccc([N+](=O)[O-])cc2)o1)C(=O)Nc1nc(-c2cccs2)cs1 | -5 | -3 | -12 | 2 | 67*
CCOC(=O)CSc1nnc(NC(=O)CN2CCCCC2)s1 | . | -12 | . | . | .
Cc1ccccc1NC(=O)C(C)n1c2ccccc2c2nc(=O)cc(C)n21 (centres undefined) | -1 | -3 | -4 | -6 | 16
CN(C)c1nc(-c2ccccc2)c2cc(Cl)ccc2n1 | . | 21* | . | . | .
CN(C)c1ccc(/C=c2/sc3n(c2=O)NC2(c4ccccc4)N(C)C(=O)N(C)C2(c2ccccc2)N=3)cc1 (centres undefined) | -12 | 20* | -43 | -7 | -20
COc1ccc2c(C)c(C)c(=O)oc2c1OC | -1 | -1 | 0 | -19 | 18
CCN(c1ccccc1)S(=O)(=O)c1nnc(NC(=O)CC(C)C)s1 | . | -3 | . | . | .
SMILES | Runt-CBFb FRET | RanGTP-Imp inh | Runt-SMMHC FRET | TbHK1 inh | Hck Nef HTS
O=c1n(Cc2ccccc2F)c2ccccc2n1Cc1ccccc1F | -1 | 4 | -3 | 6 | 8
N=c1oc2cc(O)ccc2cc1C(=O)Nc1ccc(Br)cc1 | . | 167* | . | . | .
CS(=O)(=O)CCC(C(=O)O)N1C(=O)c2ccc(Oc3ccc(Cl)cc3)cc2C1=O (centres undefined) | . | 3 | . | . | .
COc1ccc(-c2csc(NC(=O)C3CC(=O)N(c4ccc5c(c4)OCCO5)C3)n2)cc1 (centres undefined) | -2 | 3 | -8 | 4 | 3
COc1cc(/C=N/NC(=O)CSc2nc3ccccc3n2C)cc(OC)c1OC | 0 | 5 | 1 | 0 | -1
O=C(O)COc1ccccc1Cc1ccccc1 | 88* | 0 | 143 | 1 | -2
CCOc1ncccc1C(=O)OCC(=O)c1cc(OC)c(OC)c(OC)c1 | 1 | 2 | 1 | -6 | 24
CCCN1CCc2c(sc(NC(=O)Cc3ccc(F)cc3)c2C(N)=O)C1 | . | 133* | . | . | .
Clc1cncc(Cl)c1NNc1c2ccccc2nc2ccccc12 | 128* | 23* | 83* | -9 | 9
CC(C)(C)c1cc(/C=N/NC(=O)Cc2nc3ccccc3[nH]2)cc(C(C)(C)C)c1O | 13 | 39* | 30 | 6 | 10
CCSc1nc(N)c2c3c(sc2n1)CN(C)CC3 | 2 | 5 | 18 | -83 | -5
CN1C2=C(C(=O)CC(C)(C)C2)C(c2cccs2)C2=C1CC(C)(C)CC2=O | . | 61* | . | . | .
Cc1ccc2c(c1)c1ccc3c(c1n2C)C(=O)C=CC3=O | 55* | . | 32 | 2 | 13
Cn1cccc1C1NC(=O)c2c(sc3c2CCC(C(C)(C)C)C3)N1 (centres undefined) | 3 | -2 | 1 | -9 | 1
COc1ccccc1N=c1oc2cc(O)ccc2cc1C(=O)NCC1CCCO1 (centres undefined) | 43 | 174* | -10 | -8 | 72*
O=C(O)COc1ccccc1/C=N/NC(=O)C(O)c1ccccc1 (centres undefined) | . | 7 | . | . | .
O=C(NCc1ccco1)c1cccnc1Cl | -1 | 5 | 0 | 0 | 3
CCc1nnc(NC(=O)c2sc3nc4c(cc3c2N)CCCCC4)s1 | 44 | ? | . | -43 | 43
O=c1[nH]c(C2CCN(S(=O)(=O)c3ccc(F)cc3)CC2)nc2c1nnn2Cc1ccc2c(c1)OCCO2 | . | 19* | . | . | .
Cc1csc(NC(=O)c2cc(=O)[nH]c3ccccc23)n1 | 30 | 4 | 69* | -23 | 12
CC(=O)Nc1ccc(/C=C/c2nc3ccccc3[nH]c2=O)cc1 | . | -17 | . | . | .
COc1ccc(-n2c(=S)[nH]c3sc4c(c3c2=O)CCN(C)C4)cc1 | 14 | 23* | 39 | -39 | 3
CC(C)N1CCc2c(sc(NC(=O)c3ccc(S(=O)(=O)N(C)CC4CCCO4)cc3)c2C(N)=O)C1 (centres undefined) | . | 72* | . | . | .
Cc1ccc(C)c(NC(=O)CSc2nnc(C3CCCCC3)o2)c1 | . | -3 | . | . | .
CCN(CC)S(=O)(=O)c1ccc(OC)c(NC(=O)c2ccc(-n3cncn3)c([N+](=O)[O-])c2)c1 | . | 2 | . | . | .
O=[N+]([O-])c1ccc2c(c1)N([O-])C1(CCCCC1)[N+]2=O | 26 | . | 73* | -6 | -18
O=C(O)CCCC(=O)N1CCN(c2nc(-c3ccccc3)c3ccccc3n2)CC1 | 14 | 20* | 14 | -14 | 11
COc1ccc(-c2cc(-c3nnc(-c4ccncc4)o3)c3ccccc3n2)cc1 | 34 | 3 | 70* | -4 | 5
